Out of some 360,000 compounds screened, about 200 (0.056%) were called active. Only a selection was taken, and actives are over-represented in it overall. Values without a mark were called inactive.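 Rule for the calls: active = mean normalized replicate activation at least 10% and every replicate at or above 10%; inconclusive = only one of the two criteria met; inactive = mean below 10% and not all replicates reach 10%.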
assay: activators of inactive X chromosome reactivation, primary screen, imaging, XiGFP fibroblasts, GFP high-content imaging, set 2 (AID 743238); conditions: XiGFP mouse fibroblasts, % GFP-positive cells imaging, 3 d; at 7.58 µM; stronger effect = higher value; cells co-treated with 5-aza-dC sensitizer; scaled so ellipticine positive control = 100%;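 note: 0% = median of on-plate neutral control wells and 100% = ellipticine 6 µM median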
Procedure, shortened: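 Assay system – SV40-immortalized XiGFP fibroblast cells, line 68-5-11 · Buffer or medium – DMEM supplemented with 5-aza-dC as sensitizing agent · Dosing – one concentration, pinned · Benchmarks – positive control ellipticine, 6 µM final · Times – 3 days compound exposure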

Row | SMILES | activation
1 | COc1ccc(S(=O)(=O)Nc2ccc3c(c2)C(=O)N([C@@H](C)CO)C[C@H](C)[C@@H](CN(C)C(=O)c2ccccc2)OCCCC[C@H](C)O3)cc1 | 0.072%
2 | C[C@@H]1CCCCO[C@@H](CN(C)S(=O)(=O)c2cn(C)cn2)[C@@H](C)CN([C@@H](C)CO)C(=O)c2cc(NC(=O)Nc3ccc(C(F)(F)F)cc3)ccc2O1 | -0.98%
3 | CCc1nc2ccc(C(=O)N3CCN(c4cccc(Cl)c4)CC3)cc2nc1CC | 0.143%
4 | C[C@H]1CN([C@@H](C)CO)C(=O)c2c(c3ccccc3n2C)-c2ccccc2CO[C@H]1CN(C)S(=O)(=O)c1ccc(C#N)cc1 | -1.22%
5 | COc1ccc2c3c(n(C)c2c1)[C@H](CO)N(CC1CCOCC1)CC31CCN(C(C)=O)CC1 | 0.008%
6 | Cc1c(/C=N\NC(=O)c2cc3ccccc3o2)c2ccccc2n1C | 16.6% (active)
7 | O=C([C@@H]1[C@@H](CO)[C@@H]2Cn3c(ccc(-c4cncnc4)c3=O)[C@@H]2N1C(=O)C1CCC1)N1CCCCC1 | 0.322%
8 | CCCC#Cc1ccc([C@H]2[C@H]3CN(C(=O)c4cccnc4)CC(=O)N3[C@H]2CO)cc1 | -0.0225%
9 | C[C@@H]1CN([C@@H](C)CO)C(=O)c2cc(NC(=O)Nc3cccc4ccccc34)ccc2O[C@H]1CN(C)Cc1ccc(Oc2ccccc2)cc1 | 0.262%
10 | C[C@H](O)C#Cc1ccc2c(c1)O[C@H](CN(C)Cc1ccccn1)[C@@H](C)CN([C@@H](C)CO)S2(=O)=O | -0.095%
11 | Nc1c(C(=O)c2cccs2)sc2nsc(SCCN3CCCCC3)c12 | 114% (active)
12 | O=C(C[C@@H]1CC[C@@H]2[C@H](COC[C@H](O)CN2C(=O)C2CC2)O1)NCc1ccncc1 | 0.085%
13 | CN1CCN(C(=O)C[C@H]2CC[C@H]3[C@@H](COC[C@H](O)CN3CC3CCCC3)O2)CC1 | 0.0235%
14 | O=C(C1CCCC1)N1CC(=O)N2[C@@H](CO)[C@@H](c3ccc(-c4cccnc4)cc3)[C@@H]2C1 | 0.207%
15 | CNc1cncc(-c2cccc(C(=O)N3CCOCC3)c2)n1 | 0.023%
16 | C[C@@H]1CCCCO[C@@H](CN(C)C(=O)CCCN(C)C)[C@@H](C)CN([C@H](C)CO)C(=O)c2cc(NC(=O)Nc3ccc(F)cc3)ccc2O1 | 0.229%
17 | C[C@H](CO)N1C[C@H](C)[C@H](CN(C)Cc2ccc(C(=O)Nc3ccccc3N)cc2)Oc2ccc(NC(=O)Nc3ccccc3)cc2CC1=O | 0.0505%
18 | COc1ccc2c3c(n(C)c2c1)[C@@H](CO)N(C(C)=O)CC31CCN(Cc2ccc(Cl)cc2)CC1 | 0.225%
19 | O=C(C[C@H]1C[C@H]2c3cc(NC(=O)Nc4ccc(C(F)(F)F)cc4)ccc3O[C@H]2[C@@H](CO)O1)NCc1cccnc1 | 0.387%
20 | C[C@@H](NC(=O)C[C@@H]1C[C@@H]2c3cc(NC(=O)c4cccnc4)ccc3O[C@@H]2[C@H](CO)O1)c1ccccc1 | -0.0445%
21 | C[C@@H](NC(=O)C[C@H]1CC[C@H]2[C@H](COc3ccc(NS(=O)(=O)c4ccc(Cl)cc4)cc3C(=O)N2C)O1)c1ccccc1 | -0.013%
22 | CCNC(=O)C[C@@H]1C=C[C@@H](NC(=O)C2CCOCC2)[C@@H](CO)O1 | 0.276%
23 | CC[C@H]1CC=CC[C@@H](C)Oc2ccccc2C(=O)N(C)[C@H](Cc2ccccc2)C(=O)N1 (mixture of isomers) | -0.034%
24 | N#C[C@@H]1[C@H](c2ccccc2-c2ccccc2F)[C@@H](CO)N1C(=O)C1CCOCC1 | 0.163%
25 | CCCC(=O)N1CCC2(CC1)CN[C@H](CO)c1[nH]c3cc(OC)ccc3c12 | -0.018%
26 | O=C(c1ccncc1)N1CC(=O)N2[C@H](C1)[C@@H](c1ccc(C#CCC3CCCC3)cc1)[C@@H]2CO | 0.192%
27 | C/C=C/c1ccc([C@H]2[C@@H](CO)N(C(=O)CC)[C@H]2CN(C)C(=O)C2CC2)cc1 | 0.008%
28 | COCC(=O)Nc1ccc2c(c1)C(=O)N(C)[C@@H]1CC[C@H](CC(=O)NCC3CC3)O[C@H]1CO2 | 0.286%

— PubChem BioAssay AID743238 (Broad Institute, 2013)
